# Test results: ChEMBL document CHEMBL1139875, “Discovery of 4-aminobutyric acid derivatives possessing anticonvulsant and antinociceptive activities: a hybrid pharmacophore approach” (2007)
# Calls of active or inactive are those of the source. The calls are words filed in the database; no cut-off is given here.
# Assays:
# Mus musculus [1] = test: Anticonvulsant activity in Swiss Albino mouse at 300 mg/kg, ip after 0.5 hr by MES test; type: functional, organism-based; parameters: dose 300 mg/kg
# How it was run: (§1)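 Mice (Swiss, 20-25 g) given i.p. doses of 30, 100 and 300 mg/kg under ADD program protocols, three per group, examined at 0.5 and 4 h in MES, scPTZ, scSTY or scPIC seizure tests. Value is the minimum dose protecting half or more of the mice.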
# Mus musculus [2] = test: Anticonvulsant activity in Swiss Albino mouse at 300 mg/kg, ip after 4 hrs by MES test; type: functional, organism-based; parameters: dose 300 mg/kg; how it was run: as §1
# Mus musculus [3] = test: Anticonvulsant activity in Swiss Albino mouse at 300 mg/kg, ip after 0.5 hr by scPTZ test; type: functional, organism-based; parameters: dose 300 mg/kg; how it was run: as §1
# Mus musculus [4] = test: Anticonvulsant activity in Swiss Albino mouse at 300 mg/kg, ip after 0.5 hr by scSTY test; type: functional, organism-based; parameters: dose 300 mg/kg; how it was run: as §1
# Mus musculus [5] = test: Anticonvulsant activity in Swiss Albino mouse at 300 mg/kg, ip after 4 hrs by scSTY test; type: functional, organism-based; parameters: dose 300 mg/kg; how it was run: as §1
# Mus musculus [6] = test: Anticonvulsant activity in Swiss Albino mouse at 300 mg/kg, ip after 0.5 hr by scPIC test; type: functional, organism-based; parameters: dose 300 mg/kg; how it was run: as §1
# Mus musculus [7] = test: Anticonvulsant activity in Swiss Albino mouse at 300 mg/kg, ip after 4 hrs by scPIC test; type: functional, organism-based; parameters: dose 300 mg/kg; how it was run: as §1
# Mus musculus [8] = test: Neurotoxicity in Swiss Albino mouse at 100 mg/kg, ip after 0.5 hr by rotarod test; type: functional, organism-based; parameters: dose 100 mg/kg
# How it was run: (§2)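 Swiss mice (20-25 g) are trained on an accelerating rotorod (10 rpm, 3.2 cm rod), then injected i.p. at 30, 100 or 300 mg/kg, with three per group. Neurotoxicity means failure to keep equilibrium for at least 1 min in each of three trials, checked at 0.5 and 4 h. The value reported is the minimum dose affecting half or more of the mice.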
# Mus musculus [9] = test: Analgesic activity in Swiss Albino mouse assessed as number of acetic acid-induced writhing per 30 min after 100 mg/kg, ip; type: functional; settings: route intraperitoneal
# How it was run: (§3)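 Mice in groups of six dosed i.p. at 100 mg/kg, controls receiving 30% v/v PEG 400 in water. Writhing induced by i.p. 0.1 mL of 3% v/v acetic acid 1 h after drug. Writhes (abdominal stretch with at least one hind limb extended) counted over 30 min; % inhibition calculated. Mean ± SEM, Student's t test.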
# Mus musculus [10] = test: Analgesic activity in Swiss Albino mouse assessed as inhibition of acetic acid-induced writhing responses at 100 mg/kg, ip; type: functional; settings: route intraperitoneal; how it was run: as §3
# Rattus norvegicus [11] = test: Anti-cold allodynia effect in Sprague-Dawley rat SNL model assessed as duration of paw withdrawal 100 mg/kg, ip after 0.5 hr; type: functional; settings: route intraperitoneal
# How it was run: (§4)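 Left L5 spinal nerve ligation under pentobarbital (65 mg/kg i.p.). Allodynic rats dosed i.p. 100 mg/kg, vehicle 30% v/v PEG 400 in water. Acetone (100-200 µL) misted onto midplantar affected paw after 10 min acclimatization; paw withdrawal duration, mean of three samples at least 3 min apart; n = 4 rats.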
# Rattus norvegicus [12] = test: Anti-cold allodynia effect in Sprague-Dawley rat SNL model assessed as duration of paw withdrawal 100 mg/kg, ip after 1 hrs; type: functional; settings: route intraperitoneal; how it was run: as §4
# Rattus norvegicus [13] = test: Anti-cold allodynia effect in Sprague-Dawley rat SNL model assessed as duration of paw withdrawal 100 mg/kg, ip after 1.5 hrs; type: functional; settings: route intraperitoneal; how it was run: as §4
# Rattus norvegicus [14] = test: Effect on spontaneous pain in Sprague-Dawley rat SNL model assessed as duration of paw withdrawal at 100 mg/kg, ip after 1 hr; type: functional; settings: route intraperitoneal
# How it was run: (§5)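 Rats underwent left L5 spinal nerve ligation (Kim and Chung) under i.p. pentobarbital (65 mg/kg). Spontaneous pain is recorded for 5 min after 10 min acclimatization, as cumulative duration the ipsilateral paw is lifted, excluding locomotor lifts. Dosing is 100 mg/kg i.p. in 30% v/v PEG 400/water, with testing at 0.5–2.5 h. Four rats, mean ± SEM versus predrug, one-way ANOVA with Bonferroni.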
# Rattus norvegicus [15] = test: Effect on spontaneous pain in Sprague-Dawley rat SNL model assessed as duration of paw withdrawal at 100 mg/kg, ip after 1.5 hrs; type: functional; settings: route intraperitoneal; how it was run: as §5
# Rattus norvegicus [16] = test: Antihyperalgesic effects in Sprague-Dawley rat SNL model assessed as duration of paw withdrawal at 100 mg/kg, ip after 2 hrs, ip; type: functional; settings: route intraperitoneal
# How it was run: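 L5 SNL rats (n = 4), dosed 100 mg/kg i.p. (vehicle 30% v/v PEG 400 in water). Pin-prick to midplantar ipsilateral left hindpaw; withdrawal duration, mean of three responses; ≥2 s defined abnormal. Mean ± SEM; one-way ANOVA with Bonferroni versus predrug.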
# Rattus norvegicus [17] = test: Anti-cold allodynia effect in Sprague-Dawley rat CCI model assessed as duration of paw withdrawal 100 mg/kg, ip after 2.5 hr; type: functional; settings: route intraperitoneal
# How it was run: (§6)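 CCI by sciatic nerve ligation under pentobarbital (65 mg/kg i.p.). Rats tested at baseline and 9 days post-surgery; those with allodynia dosed i.p. 100 mg/kg, vehicle 30% v/v PEG 400 in water. Acetone (100-200 µL) misted on midplantar affected paw; withdrawal duration recorded, three samples averaged, at least 3 min apart; n = 4.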
# Rattus norvegicus [18] = test: Anti-dynamic allodynia effect in Sprague-Dawley rat SNL model assessed as latency to paw withdrawal 100 mg/kg, ip after 0.5 hr; type: functional; settings: route intraperitoneal
# How it was run: (§7)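 Left L5 spinal nerve ligation rats, tested preoperatively and 9 days postoperatively, then given 100 mg/kg i.p. (vehicle 30% v/v PEG 400 in water). After 10 min acclimatization, plantar surface of affected paw stroked mildly with a cotton-bud; paw lift response recorded. n = 4; retested 0.5-2.5 h post-dose.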
# Rattus norvegicus [19] = test: Anti-dynamic allodynia effect in Sprague-Dawley rat SNL model assessed as latency to paw withdrawal 100 mg/kg, ip after 1 hr; type: functional; settings: route intraperitoneal; how it was run: as §7
# Rattus norvegicus [20] = test: Anti-dynamic allodynia effect in Sprague-Dawley rat SNL model assessed as latency to paw withdrawal 100 mg/kg, ip after 1.5 hrs; type: functional; settings: route intraperitoneal; how it was run: as §7
# Rattus norvegicus [21] = test: Anti-dynamic allodynia effect in Sprague-Dawley rat SNL model assessed as latency to paw withdrawal 100 mg/kg, ip after 2 hrs; type: functional; settings: route intraperitoneal; how it was run: as §7
# Rattus norvegicus [22] = test: Anti-dynamic allodynia effect in Sprague-Dawley rat SNL model assessed as latency to paw withdrawal 100 mg/kg, ip after 2.5 hrs; type: functional; settings: route intraperitoneal; how it was run: as §7
# Rattus norvegicus [23] = test: Anti-cold allodynia effect in Sprague-Dawley rat CCI model assessed as duration of paw withdrawal 100 mg/kg, ip after 1 hr; type: functional; settings: route intraperitoneal; how it was run: as §6
# Rattus norvegicus [24] = test: Anti-cold allodynia effect in Sprague-Dawley rat CCI model assessed as duration of paw withdrawal 100 mg/kg, ip after 1.5 hr; type: functional; settings: route intraperitoneal; how it was run: as §6
# Mus musculus [25] = test: Anticonvulsant activity in Swiss Albino mouse at 30 mg/kg, ip after 0.5 hr by scPIC test; type: functional, organism-based; parameters: dose 30 mg/kg; how it was run: as §1
# Mus musculus [26] = test: Anticonvulsant activity in Swiss Albino mouse at 100 mg/kg, ip after 4 hrs by scPIC test; type: functional, organism-based; parameters: dose 100 mg/kg; how it was run: as §1
# Mus musculus [27] = test: Neurotoxicity in Swiss Albino mouse at 300 mg/kg, ip after 0.5 hr by rotarod test; type: functional, organism-based; parameters: dose 300 mg/kg; how it was run: as §2
# Mus musculus [28] = test: Anticonvulsant activity in Swiss Albino mouse at 30 mg/kg, ip after 0.5 hr by scSTY test; type: functional, organism-based; parameters: dose 30 mg/kg; how it was run: as §1
# Mus musculus [29] = test: Anticonvulsant activity in Swiss Albino mouse at 30 mg/kg, ip after 4 hrs by scSTY test; type: functional, organism-based; parameters: dose 30 mg/kg; how it was run: as §1
# Mus musculus [30] = test: Anticonvulsant activity in Swiss Albino mouse at 30 mg/kg, ip after 4 hrs by scPIC test; type: functional, organism-based; parameters: dose 30 mg/kg; how it was run: as §1
Structure (SMILES),Activity (Mus musculus [1]),Activity (Mus musculus [2]),Activity (Mus musculus [3]),Activity (Mus musculus [4]),Activity (Mus musculus [9]),inhibition in vivo at 100 mg/kg (Mus musculus [10]) [%],Activity (Rattus norvegicus [11]) [s],Activity (Rattus norvegicus [12]) [s],Activity (Rattus norvegicus [13]) [s],Activity (Rattus norvegicus [14]) [s],Activity (Rattus norvegicus [15]) [s],Activity (Rattus norvegicus [16]) [s],Activity (Rattus norvegicus [17]) [s],Activity (Rattus norvegicus [18]) [s],Activity (Rattus norvegicus [19]) [s],Activity (Rattus norvegicus [20]) [s],Activity (Rattus norvegicus [21]) [s],Activity (Rattus norvegicus [22]) [s],Activity (Rattus norvegicus [23]) [s],Activity (Rattus norvegicus [24]) [s],also measured
O=C(O)CCCNC(=O)N/N=C1\C(=O)Nc2ccccc21,Active,Active,Active,inactive,47.3,74,11,16.3,22.6,0.9,0.9,19.7,–,–,–,–,–,–,–,–,Activity (Mus musculus [5]): inactive; Activity (Mus musculus [6]): Active; Activity (Mus musculus [7]): Active; Activity (Mus musculus [8]): Active
Nc1nnc(-c2cccc(Cl)c2Cl)c(N)n1 [LAMOTRIGINE],–,–,–,–,–,–,19.2,9.2,21.8,13.3,2.6,6.4,23.7,1.9,1.6,1.9,0.7,0.64,33.6,32.4,–
CN(C)c1ccc(/C=N/NC(=O)NCCCC(=O)O)cc1,inactive,inactive,inactive,inactive,13,93,–,–,–,21.2,16.4,4.4,18.1,10.7,8.8,7.3,2.9,1.82,19.7,14.4,Activity (Mus musculus [5]): inactive; Activity (Mus musculus [25]): Active; Activity (Mus musculus [26]): Active; Activity (Mus musculus [27]): inactive
NC(=O)N1c2ccccc2C=Cc2ccccc21 [CARBAMAZEPINE],–,–,–,–,–,–,13.5,11.8,7.9,7.9,22.3,5.5,21.8,14.7,13.4,2.9,1.9,1.65,10.6,28.9,–
NCC1(CC(=O)O)CCCCC1 [GABAPENTIN],–,–,–,–,–,–,16.7,9,7.8,12.9,10.2,9.9,7.2,1.5,4.6,6,6.6,6.53,10,9.3,–
O=C(O)CCCNC(=O)N/N=C/c1ccccc1O,inactive,inactive,inactive,–,19,89,22.2,27.3,26,–,–,–,12.2,11.2,14.3,11.5,11.8,11.32,15.8,11.2,Activity (Mus musculus [28]): Active; Activity (Mus musculus [29]): Active; Activity (Mus musculus [25]): Active; Activity (Mus musculus [30]): Active; Activity (Mus musculus [27]): inactive
